Assay results published in the RNAGym collection of RNA variant scans (doi:10.1126/science.aae0568).
Fewer inactive variants are shown than the library holds.

B1: tRNA (parent)
chain: GUUCCGUUGGCGUAAUGGUAACGCGUCUCCCUCCUAAGGAGAAGACUGCGGGUUCGAGUCCCGUACGGAACG

Variants of: B1
Assay: yeast fitness relative to wild type (ratio to wild type); higher = fitter; tRNA-Arg(CCU), competitive growth, 37 C, YPD
Outline: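 Start and end populations of a pooled competition were compared by 100-nucleotide paired-end sequencing of gene amplicons. The Saccharomyces cerevisiae strains carried tRNA-Arg(CCU) gene variants at the native genomic locus, synthesised with a 3% per-site mutation rate at 69 sites, and competed in YPD at 37°C for 24 hours in six parallel replicates. Darwinian fitness relative to wild type was based on the change in genotype frequencies. Genotypes required ≥ 100 starting reads, and estimates < 0.5 were set to 0.5.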
Work on U7C A43C C55U yielded a yeast fitness of 0.543.
U7C A43G showed a yeast fitness of 0.841.
Work on U7C A43G A65C yielded a yeast fitness of 0.591.
U7C A43U gave a yeast fitness of 0.949.
Variant U7C A45U U54C has a yeast fitness of 0.557.
U7C A57C gave a yeast fitness of 0.612.
For U7C A57G, the yeast fitness was 0.842.
U7C A57U U64C G67C gave a yeast fitness of 0.501.
Variant U7C A65U has a yeast fitness of 0.849.
In the case of U7C A65U A69U, the yeast fitness is reported as 0.801.
For U7C A69U, the yeast fitness was 0.913.
For U7C A70G, the yeast fitness was 0.879.
U7C C11A C30G gave a yeast fitness of at most 0.5.
Work on U7C C11A C33A A36C G63C C66G yielded a yeast fitness of at most 0.5.
Variant U7C C11G C24U G48A A57G C66U A70C has a yeast fitness of at most 0.5.
In the case of U7C C11G C24U G48A C66U, the yeast fitness is reported as at most 0.5.
Variant U7C C11G C24U G48A C66U A70C has a yeast fitness of at most 0.5.
U7C C11G C30G C33A A57C C61A gave a yeast fitness of at most 0.5.
With U7C C11G G18A G44U A65C the yeast fitness was at most 0.5.
In the case of U7C C11G U13G C30U A70C, the yeast fitness is reported as at most 0.5.
U7C C11G U32G C61U showed a yeast fitness of 0.59.
U7C C11U gave a yeast fitness of 0.886.
U7C C11U A37C C60A showed a yeast fitness of at most 0.5.
U7C C11U C22A C29G C33U gave a yeast fitness of at most 0.5.
Work on U7C C11U C31U C33G C49A G51A yielded a yeast fitness of at most 0.5.
Variant U7C C11U G39C A45U has a yeast fitness of at most 0.5.
Variant U7C C11U U32C G39C G67C has a yeast fitness of at most 0.5.
U7C C22A C31U A57C G58A A69G showed a yeast fitness of at most 0.5.
U7C C22G showed a yeast fitness of 0.842.
For U7C C22G C24A G25C, the yeast fitness was at most 0.5.
For U7C C22U A43U, the yeast fitness was at most 0.5.
U7C C22U C29G showed a yeast fitness of at most 0.5.
U7C C22U C49U C55A showed a yeast fitness of at most 0.5.
In the case of U7C C22U U53A, the yeast fitness is reported as 0.71.
In the case of U7C C24A C29G, the yeast fitness is reported as 0.594.
With U7C C24A C55A C62U A65C the yeast fitness was at most 0.5.
For U7C C24A G67A, the yeast fitness was at most 0.5.
In the case of U7C C24A G68A, the yeast fitness is reported as at most 0.5.
Work on U7C C24G A45G yielded a yeast fitness of at most 0.5.
With U7C C24U the yeast fitness was 0.855.
Work on U7C C24U A42G U54A C55G yielded a yeast fitness of at most 0.5.
In the case of U7C C24U A70G, the yeast fitness is reported as 0.666.
U7C C24U C31A A42G U54A C55G showed a yeast fitness of at most 0.5.
With U7C C27A A69U the yeast fitness was at most 0.5.
Variant U7C C27A C66A has a yeast fitness of at most 0.5.
U7C C27A G51C C60U A69C showed a yeast fitness of at most 0.5.
In the case of U7C C27G A69U, the yeast fitness is reported as 0.632.
U7C C27G C33G G44A showed a yeast fitness of 0.75.
In the case of U7C C27G C33G G44A C61G, the yeast fitness is reported as at most 0.5.
U7C C27U A36C G56C G68A A70U showed a yeast fitness of at most 0.5.
In the case of U7C C27U A45C, the yeast fitness is reported as 0.609.
With U7C C27U A45U G48A C66U the yeast fitness was at most 0.5.
Variant U7C C27U C60A has a yeast fitness of at most 0.5.
With U7C C27U G48A C55A G63A the yeast fitness was at most 0.5.
With U7C C29A U32C C60A the yeast fitness was at most 0.5.
Variant U7C C29G A40U has a yeast fitness of 0.665.
With U7C C29G C49U U64A G68A the yeast fitness was at most 0.5.
In the case of U7C C29G G39A, the yeast fitness is reported as at most 0.5.
For U7C C29G G44C, the yeast fitness was 0.567.
With U7C C29G G44C C60U the yeast fitness was at most 0.5.
U7C C29G G58C G67C gave a yeast fitness of at most 0.5.
With U7C C29G G67C the yeast fitness was 0.651.
With U7C C29G U47C U53G the yeast fitness was at most 0.5.
For U7C C29U C31A C66G G67U, the yeast fitness was at most 0.5.
U7C C29U U47A C62G gave a yeast fitness of at most 0.5.
For U7C C30A, the yeast fitness was 0.794.
With U7C C30A A42C C60U A69G the yeast fitness was at most 0.5.
U7C C30A U54A A57C showed a yeast fitness of at most 0.5.
U7C C30G showed a yeast fitness of 0.579.
With U7C C30G A40C A42G the yeast fitness was 0.534.
For U7C C30G A40U A70U, the yeast fitness was at most 0.5.
In the case of U7C C30G G39A G41U G51C G52A, the yeast fitness is reported as at most 0.5.
For U7C C30G U32C A40C C62U G67A, the yeast fitness was at most 0.5.
In the case of U7C C30G U54C C61G, the yeast fitness is reported as at most 0.5.
In the case of U7C C30U C34A, the yeast fitness is reported as at most 0.5.
For U7C C30U C34A A57U C66A, the yeast fitness was 0.555.
In the case of U7C C30U C34A G52C, the yeast fitness is reported as at most 0.5.
U7C C30U G39C gave a yeast fitness of at most 0.5.
U7C C30U G39C U54C U64C showed a yeast fitness of at most 0.5.
Work on U7C C30U G39C U64C yielded a yeast fitness of at most 0.5.
For U7C C30U G44A G56A, the yeast fitness was 0.522.
Variant U7C C31A U35G A42G has a yeast fitness of 0.591.
In the case of U7C C31G, the yeast fitness is reported as 0.81.
U7C C31G C34U A57U gave a yeast fitness of at most 0.5.
For U7C C31G G38C A43U C62G, the yeast fitness was at most 0.5.
Variant U7C C31G U32C G48C G50A A65U has a yeast fitness of at most 0.5.
In the case of U7C C31U, the yeast fitness is reported as 0.954.
For U7C C31U A43G U59A, the yeast fitness was 0.505.
U7C C31U A57U showed a yeast fitness of 0.539.
For U7C C31U A70U, the yeast fitness was 0.658.
Work on U7C C31U C46U yielded a yeast fitness of 0.532.
Work on U7C C31U U47C yielded a yeast fitness of at most 0.5.
U7C C33G A36G C49A G68C showed a yeast fitness of at most 0.5.
In the case of U7C C33G A37U A40C A69U, the yeast fitness is reported as 0.533.
Variant U7C C33U A65U has a yeast fitness of at most 0.5.
With U7C C33U G39C G58A the yeast fitness was at most 0.5.
In the case of U7C C33U G58A C66A, the yeast fitness is reported as at most 0.5.
With U7C C33U G63A the yeast fitness was 0.54.
Variant U7C C34A has a yeast fitness of 0.764.
For U7C C34A U59A, the yeast fitness was at most 0.5.
With U7C C34G A45G C60U A69U the yeast fitness was at most 0.5.
U7C C34U A70G showed a yeast fitness of at most 0.5.
For U7C C46A U64C, the yeast fitness was 0.545.
In the case of U7C C46G, the yeast fitness is reported as 0.943.
Work on U7C C46G G50A C62G U64C yielded a yeast fitness of 0.695.
Work on U7C C46U yielded a yeast fitness of 0.884.
With U7C C46U A69U the yeast fitness was 0.842.
U7C C49A showed a yeast fitness of 0.732.
For U7C C49A G67A, the yeast fitness was at most 0.5.
Variant U7C C49G has a yeast fitness of 0.774.
For U7C C49G A69C, the yeast fitness was 0.58.
With U7C C49U U54C the yeast fitness was 0.508.
U7C C55A G67A showed a yeast fitness of at most 0.5.
Variant U7C C55U has a yeast fitness of 0.847.
With U7C C61G the yeast fitness was 0.634.
U7C C61G C62U showed a yeast fitness of at most 0.5.
U7C C61U showed a yeast fitness of 0.959.
U7C C61U A70G showed a yeast fitness of 0.712.
For U7C C61U U64A A69G, the yeast fitness was 0.535.
U7C C62A showed a yeast fitness of 0.786.
With U7C C62G A69U the yeast fitness was 0.565.
Variant U7C C62U A65U has a yeast fitness of 0.542.
Variant U7C C66U has a yeast fitness of 0.921.
U7C G9A A14C C33G G50C C60G U64A gave a yeast fitness of 0.618.
With U7C G9A A20U A36G C55G the yeast fitness was at most 0.5.
For U7C G9A G23C A45C, the yeast fitness was at most 0.5.
U7C G9C showed a yeast fitness of 0.729.
U7C G9C G41A showed a yeast fitness of at most 0.5.
For U7C G9C U28C G41A, the yeast fitness was at most 0.5.
For U7C G10A C24G, the yeast fitness was at most 0.5.
With U7C G10A C24G C62A the yeast fitness was at most 0.5.
U7C G10A C29U C30G C34A gave a yeast fitness of at most 0.5.
Work on U7C G10A C34A G63A yielded a yeast fitness of 0.555.
Work on U7C G10A G41C U64G A65C yielded a yeast fitness of at most 0.5.
U7C G10C C46U showed a yeast fitness of 0.523.
U7C G10C C46U G63C showed a yeast fitness of at most 0.5.
For U7C G10C C49U A65G, the yeast fitness was at most 0.5.
Variant U7C G10C C61G C62U has a yeast fitness of at most 0.5.
Work on U7C G12A A45C C61G A65C yielded a yeast fitness of at most 0.5.
Variant U7C G12A C24U has a yeast fitness of at most 0.5.
U7C G12A C24U C49A gave a yeast fitness of at most 0.5.
In the case of U7C G12A C31U U47C, the yeast fitness is reported as at most 0.5.
With U7C G12A G41A A42C G50C A70G the yeast fitness was 0.53.
With U7C G12A U13C U26C the yeast fitness was 0.565.
With U7C G12A U13C U26C C60U the yeast fitness was at most 0.5.
U7C G12A U13C U26C C61U G63A showed a yeast fitness of 0.596.
In the case of U7C G12C, the yeast fitness is reported as 0.914.
With U7C G12C A20C the yeast fitness was 0.632.
For U7C G17A C22U, the yeast fitness was 0.651.
Work on U7C G17C U19C C24G G48C G51C U53C A57U C66U yielded a yeast fitness of 0.575.
Work on U7C G18A C31A yielded a yeast fitness of 0.541.
For U7C G18A C31A U59A, the yeast fitness was at most 0.5.
With U7C G18A G50A U64A the yeast fitness was at most 0.5.
Variant U7C G18A U35A A43U U54C A65G has a yeast fitness of at most 0.5.
For U7C G18C A37G G51C, the yeast fitness was 0.697.
U7C G18C C55G showed a yeast fitness of at most 0.5.
In the case of U7C G18C G38C C62A, the yeast fitness is reported as at most 0.5.
Variant U7C G23A G56C G68A has a yeast fitness of at most 0.5.
U7C G25A showed a yeast fitness of 1.04.
With U7C G25A G41A A42C G50C A70G the yeast fitness was 0.569.
U7C G25A U47C U64G G68C gave a yeast fitness of at most 0.5.
In the case of U7C G25A U59C A69C, the yeast fitness is reported as at most 0.5.
Variant U7C G25C has a yeast fitness of 0.822.
For U7C G25C U47C, the yeast fitness was 0.622.
Work on U7C G38A yielded a yeast fitness of 0.881.
Work on U7C G38C yielded a yeast fitness of 0.715.
In the case of U7C G38C C49A A70C, the yeast fitness is reported as at most 0.5.
